Like-named read-outs stand apart in the source and are kept apart here.
Experiments:
ovine COX-1 = biological target: T1, ovine COX-1 (Ovis aries, UniProt P05979); assay: COX Fluorescent Inhibitor Screening Assay Kit; type: biochemical; conditions: for % inhibition @ 100 μM COX-1: 100 μM compound
T1 sequence (P05979 25-600): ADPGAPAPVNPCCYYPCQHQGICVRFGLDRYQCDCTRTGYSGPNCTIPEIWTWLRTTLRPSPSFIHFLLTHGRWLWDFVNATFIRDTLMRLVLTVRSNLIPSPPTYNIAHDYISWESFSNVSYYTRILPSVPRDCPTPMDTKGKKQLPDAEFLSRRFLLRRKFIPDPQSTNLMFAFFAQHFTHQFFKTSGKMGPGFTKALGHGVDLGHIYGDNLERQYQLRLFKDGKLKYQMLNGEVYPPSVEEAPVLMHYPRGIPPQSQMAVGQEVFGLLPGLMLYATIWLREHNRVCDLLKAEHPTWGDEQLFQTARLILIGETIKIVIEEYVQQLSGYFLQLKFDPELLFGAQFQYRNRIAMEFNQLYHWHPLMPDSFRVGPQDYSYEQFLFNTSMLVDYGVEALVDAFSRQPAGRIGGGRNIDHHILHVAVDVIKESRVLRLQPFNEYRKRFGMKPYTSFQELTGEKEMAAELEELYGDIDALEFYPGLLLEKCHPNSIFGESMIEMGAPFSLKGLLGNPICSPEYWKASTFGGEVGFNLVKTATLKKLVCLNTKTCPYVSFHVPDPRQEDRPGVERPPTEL

CT26 [1] = assay: MTT viability test, CT26; type: cell-based, mouse; conditions: read-out: IC50 CT26 MTT
In short: (§1)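 Cells were grown in RPMI-1640 with 10% FCS and antibiotics at 37 °C, 5% CO2. Seeding per well was CT26 4 × 10^3, HT-29 1.5 × 10^4, SW480 3 × 10^3 and HCT116 5 × 10^3, with overnight adherence. Test compound came from a 200 mM DMSO stock (≤0.1% DMSO final) and was applied at 0–200 μM for 72 h. Viability was read by MTT or crystal violet, in triplicate.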

CT26 [2] = assay: Crystal violet; type: cell-based, mouse; conditions: read-out: IC50 CT26 CV
In short: as §1

HT29 [3] = assay: MTT viability test, HT29; type: cell-based, human; conditions: read-out: IC50 HT29 MTT
In short: as §1

HT29 [4] = assay: Crystal violet; type: cell-based, human; conditions: read-out: IC50 HT29 CV
In short: as §1

SW480 [5] = assay: MTT viability test, SW480; type: cell-based, human; conditions: read-out: IC50 SW480 MTT
In short: as §1

SW480 [6] = assay: Crystal violet; type: cell-based, human; conditions: read-out: IC50 SW480 CV
In short: as §1

HCT116 [7] = assay: MTT viability test, HCT116; type: cell-based, human; conditions: read-out: IC50 HCT116 MTT
In short: as §1

HCT116 [8] = assay: Crystal violet; type: cell-based, human; conditions: read-out: IC50 HCT116 CV
In short: as §1

human COX-2 = biological target: T2, human COX-2 (Homo sapiens, UniProt P35354); assay: biochemical; type: biochemical; conditions: for % inhibition @ 100 μM COX-2: 100 μM compound
T2 sequence (P35354 18-604): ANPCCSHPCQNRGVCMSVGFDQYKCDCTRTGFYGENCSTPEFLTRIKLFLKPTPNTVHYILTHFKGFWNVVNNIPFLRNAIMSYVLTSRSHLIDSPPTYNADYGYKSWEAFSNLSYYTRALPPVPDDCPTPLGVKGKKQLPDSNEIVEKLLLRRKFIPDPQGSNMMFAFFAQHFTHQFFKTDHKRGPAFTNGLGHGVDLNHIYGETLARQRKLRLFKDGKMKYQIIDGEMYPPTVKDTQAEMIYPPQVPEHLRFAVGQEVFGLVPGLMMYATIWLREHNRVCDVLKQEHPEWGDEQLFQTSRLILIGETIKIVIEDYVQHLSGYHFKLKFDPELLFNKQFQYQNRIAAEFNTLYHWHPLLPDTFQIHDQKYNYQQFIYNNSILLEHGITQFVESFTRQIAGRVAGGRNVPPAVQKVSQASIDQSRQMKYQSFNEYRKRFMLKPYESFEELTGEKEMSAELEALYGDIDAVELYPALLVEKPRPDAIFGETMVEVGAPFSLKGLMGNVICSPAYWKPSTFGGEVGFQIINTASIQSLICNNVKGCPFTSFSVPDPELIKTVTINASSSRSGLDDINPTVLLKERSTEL

HCT116 cells [9] = assay: Caspase activation, ApoStat flow cytometry, HCT116; type: cell-based, human; conditions: IC50 dose, 72 h, fluorescence-labeled pan-caspase inhibitor
In short: (§2)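 Seeding in six-well plates was HCT116 2 × 10^5/well and SW480 1.5 × 10^5/well. Cells were exposed to test compound (DMSO vehicle, ≤0.1%) for 72 h. They were then stained with the FITC-labelled pan-caspase inhibitor ApoStat according to the manufacturer's protocol. The percentage of caspase-active cells was measured by flow cytometry. Data are representative of three independent experiments.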

SW480 cells [10] = assay: Caspase activation, ApoStat flow cytometry, SW480; type: cell-based, human; conditions: IC50 dose, 72 h, fluorescence-labeled pan-caspase inhibitor
In short: as §2

HCT116 cells [11] = assay: Cell proliferation, CFSE flow cytometry, HCT116; type: cell-based, human; conditions: HCT116, IC50 dose, 72 h
In short: (§3)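 HCT116 (2 × 10^5/well) or SW480 (1.5 × 10^5/well) cells were prelabelled with 1 μM CFSE in six-well plates. They were then exposed to test compound in culture medium (≤0.1% DMSO) for 72 h. CFSE dilution was measured by flow cytometry. Data are representative of three independent experiments.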

SW480 cells [12] = assay: Cell proliferation, CFSE flow cytometry, SW480; type: cell-based, human; conditions: SW480, IC50 dose, 72 h
In short: as §3

HCT116 cells [13] = assay: ROS/RNS production, DHR flow cytometry, HCT116; type: cell-based, human; conditions: HCT116, IC50 dose, 72 h
In short: (§4)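 HCT116 (2 × 10^5/well) and SW480 (1.5 × 10^5/well) cells in six-well plates were treated with test compound for 72 h. Treatment was in culture medium containing 1 μM dihydrorhodamine 123 (≤0.1% DMSO). Intracellular ROS/RNS was measured as fluorescence by flow cytometry. Data are representative of three independent experiments.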

SW480 cells [14] = assay: ROS/RNS production, DHR flow cytometry, SW480; type: cell-based, human; conditions: SW480, IC50 dose, 72 h
In short: as §4

COX-1 = conditions: read-out: IC50(COX-1) literature value; in blood; cited from earlier work
[15] = system: human breast, bladder, and non-small lung cancer cell lines; conditions: read-out: cytotoxic potential; literature data; cited from earlier work

Compound | % inhibition @ 100 μM COX-1 (ovine COX-1; no BSA) [%] | IC50 (CT26 [1]; 72 h, COX-2 +) [µM] | IC50 (CT26 [2]; 72 h, COX-2 +) [µM] | IC50 (HT29 [3]; 72 h, COX-2 +) [µM] | IC50 (HT29 [4]; 72 h, COX-2 +) [µM] | IC50 (SW480 [5]; 72 h, COX-2 –) [µM] | IC50 (SW480 [6]; 72 h, COX-2 –) [µM] | IC50 (HCT116 [7]; 72 h, COX-2 –) [µM] | IC50 (HCT116 [8]; 72 h, COX-2 –) [µM] | % inhibition @ 100 μM COX-2 (human COX-2; no BSA) [%] | caspase activation, % HCT116 cells (HCT116 cells [9]) [%] | caspase activation, % SW480 cells (SW480 cells [10]) [%] | also measured
N-(1,7-Dicarba-closo-dodecaboran-9-yl)-2-benzoic acid [3c] | 11 | 76.5 ± 2.8 | 160 ± 6.6 | 184 ± 4.5 | > 200 | 90.6 ± 3.3 | 117 ± 7.9 | 93.2 ± 7.6 | 147 ± 8.6 | – | – | – | –
N-(1,2-Dicarba-closo-dodecaboran-9-yl)-2-benzoic acid [2c] | – | 61.6 ± 0.1 | 93.3 ± 5.7 | 183 ± 3.7 | > 200 | 77.6 ± 0.1 | 75.6 ± 4 | 74.6 ± 4.8 | 83.6 ± 3.8 | – | – | – | –
N-(1,2-Dicarba-closo-dodecaboran-9-yl)-2-benzonitrile [2b] | 32 | 38.3 ± 0.4 | 47.2 ± 2.3 | 45.6 ± 2.7 | > 200 | 39 ± 1.2 | 24 ± 0.8 | 34.4 ± 1.8 | 35.5 ± 3.1 | 28 | 1.1 | 3.2 | cell division rate vs untreated cells (HCT116 cells [11]): remarkably lower; cell division rate vs untreated cells (SW480 cells [12]): remarkably lower; ROS/RNS production (HCT116 cells [13]): increased; ROS/RNS production (SW480 cells [14]): increased
N-(1,12-Dicarba-closo-dodecaboran-2-yl)-2-benzoic acid [4c] | 7 | 72.6 ± 4.5 | 137 ± 3.1 | 165 ± 0.3 | > 200 | 77.8 ± 0.4 | 76.4 ± 3.5 | 67.6 ± 1.3 | 77.4 ± 3.4 | – | – | – | –
N-(1,12-Dicarba-closo-dodecaboran-2-yl)-2-benzonitrile [4b] | 12 | > 200 | > 200 | > 200 | > 200 | > 200 | > 200 | > 200 | > 200 | – | – | – | –
N-(1,7-Dicarba-closo-dodecaboran-9-yl)-2-benzonitrile [3b] | 22 | 22.4 ± 1.7 | 37.4 ± 1.2 | 46.4 ± 2.9 | 116 ± 2.2 | 23.8 ± 2.1 | 24.9 ± 1.8 | 28.2 ± 1.8 | 31.8 ± 2.3 | 13 | 5.6 | 6.8 | cell division rate vs untreated cells (HCT116 cells [11]): remarkably lower; cell division rate vs untreated cells (SW480 cells [12]): remarkably lower
Sodium rac-[N-(7,8-dicarba-closo-dodecaboran-6-yl)-2-benzonitrile] [compound 5] | 83 | 167 ± 8.8 | 150 ± 4.9 | 141 ± 7.8 | 182 ± 1.7 | 121 ± 4.5 | 84 ± 3.3 | 129 ± 10 | 115 ± 6 | 76 | – | – | IC50 (ovine COX-1; read-out: IC50 COX-1, no BSA): 40 µM; IC50 (human COX-2; read-out: IC50 COX-2, no BSA): 33 µM
Cc1cccc(Nc2ccccc2C(=O)O)c1C [compound 1, Mefenamic acid, reference compound] | – | – | – | – | – | – | – | – | – | – | 0.5 | 5.2 | IC50 (ovine COX-1): 0.12 µM; inhibition plateau COX-1 (ovine COX-1; concentration range between 1 and 100 μM): around 60%; inhibition at 100 µM (ovine COX-1; read-out: % inhibition @ 100 μM COX-1): 59%; IC50 COX-2 (human COX-2): no IC50 value could be determined; inhibition at 100 µM (human COX-2; read-out: % inhibition @ 100 μM COX-2): 20%; IC50 (CT26 [1]; Mus musculus, CT26, 72 h): 114 ± 4.2 µM; IC50 (CT26 [2]; Mus musculus, CT26, 72 h): 163 ± 2 µM; IC50 (HT29 [3]; Homo sapiens, HT-29, 72 h): > 200 µM; IC50 (HT29 [4]; Homo sapiens, HT-29, 72 h): > 200 µM; IC50 (SW480 [5]; Homo sapiens, SW480, 72 h): 104 ± 6.4 µM; IC50 (SW480 [6]; Homo sapiens, SW480, 72 h): 120 ± 6.1 µM; IC50 (HCT116 [7]; Homo sapiens, HCT-116, 72 h): 96.2 ± 7.9 µM; IC50 (HCT116 [8]; Homo sapiens, HCT-116, 72 h): 101 ± 6.5 µM; IC50 (COX-1): 1.94 µM; IC50 [15]: ~20 µM
